Results published in ChEMBL document CHEMBL5696442, “Discovery of type II inhibitors of TGFβ-activated kinase 1 (TAK1) and mitogen-activated protein kinase kinase kinase kinase 2 (MAP4K2)” (J Med Chem, 2015).

Columns and labels:
[1] = molecular target: Cyclin-dependent kinase 11B (Homo sapiens) (UniProt P21127); experiment: Inhibition of CDK11 Lys2 labeling site in human A-375 cells at 5 uM by KiNativ Profiling analysis relative to control; type: cell-based
In short: (§1)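 Live A375 melanoma cells were treated with compound at 5 or 0.5 μM. The cells were then lysed, and the lysates were labeled with a lysine-reactive ATP or ADP-biotin acyl probe (KiNativ). Inhibition is the compound's protection of each kinase labeling-site peptide from probe labeling, relative to untreated control.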

[2] = molecular target: Interleukin-1 receptor-associated kinase 1 (Homo sapiens) (UniProt P51617); experiment: Inhibition of IRAK1 Lys2 labeling site in human A-375 cells at 5 uM by KiNativ Profiling analysis relative to control; type: cell-based
[3] = molecular target: Mitogen-activated protein kinase 7 (Homo sapiens) (UniProt Q13164); experiment: Inhibition of Erk5 Lys2 labeling site in human A-375 cells at 5 uM by KiNativ Profiling analysis relative to control; type: cell-based
In short: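 Live A375 melanoma cells were treated with compound at 0.5 or 5 μM, then lysed. Lysates were labeled with a lysine-reactive ATP or ADP-biotin probe. The read-out was protection of each kinase probe-labeling site from labeling, relative to control.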

[4] = molecular target: Serine/threonine-protein kinase SIK3 (Homo sapiens) (UniProt Q9Y2K2); experiment: Inhibition of QSK Lys2 labeling site in human A-375 cells at 5 uM by KiNativ Profiling analysis relative to control; type: cell-based
[5] = molecular target: Serine/threonine-protein kinase Nek7 (Homo sapiens) (UniProt Q8TDX7); experiment: Inhibition of NEK7 ACT labeling site in human A-375 cells at 0.05 uM by KiNativ Profiling analysis relative to control; type: cell-based
[6] = molecular target: Mitogen-activated protein kinase 10 (Homo sapiens, UniProt P53779); experiment: Inhibition of JNK3 Lys2 labeling site in human A-375 cells at 0.05 uM by KiNativ Profiling analysis relative to control; type: cell-based
[7] = molecular target: Tyrosine-protein kinase receptor UFO (Homo sapiens) (UniProt P30530); experiment: Inhibition of AXL ACT labeling site in human A-375 cells at 0.05 uM by KiNativ Profiling analysis relative to control; type: cell-based
[8] = molecular target: Protein kinase C alpha type (Homo sapiens) (UniProt P17252); experiment: Inhibition of PKCa Lys2 labeling site in human A-375 cells at 5 uM by KiNativ Profiling analysis relative to control; type: cell-based
[9] = molecular target: Cyclin-dependent kinase 4 (Homo sapiens) (UniProt P11802); experiment: Inhibition of CDK4 Lys2 labeling site in human A-375 cells at 0.5 uM by KiNativ Profiling analysis relative to control; type: cell-based; in short: as §1
[10] = molecular target: Tyrosine-protein kinase ABL1 (Homo sapiens, UniProt P00519); experiment: Inhibition of ABL (unknown origin) ACT labeling site by KiNativ Profiling analysis
[11] = molecular target: Mitogen-activated protein kinase kinase kinase 1 (Homo sapiens) (UniProt Q13233); experiment: Inhibition of MAP3K1 Lys2 labeling site in human A-375 cells at 0.5 uM by KiNativ Profiling analysis relative to control; type: cell-based
[12] = molecular target: T1, Ephrin type-B receptor 4 (Homo sapiens) (UniProt P54760); experiment: Inhibition of EphB4 ACT labeling site in human A-375 cells at 0.05 uM by KiNativ Profiling analysis relative to control; type: cell-based
T1 sequence (whole entry): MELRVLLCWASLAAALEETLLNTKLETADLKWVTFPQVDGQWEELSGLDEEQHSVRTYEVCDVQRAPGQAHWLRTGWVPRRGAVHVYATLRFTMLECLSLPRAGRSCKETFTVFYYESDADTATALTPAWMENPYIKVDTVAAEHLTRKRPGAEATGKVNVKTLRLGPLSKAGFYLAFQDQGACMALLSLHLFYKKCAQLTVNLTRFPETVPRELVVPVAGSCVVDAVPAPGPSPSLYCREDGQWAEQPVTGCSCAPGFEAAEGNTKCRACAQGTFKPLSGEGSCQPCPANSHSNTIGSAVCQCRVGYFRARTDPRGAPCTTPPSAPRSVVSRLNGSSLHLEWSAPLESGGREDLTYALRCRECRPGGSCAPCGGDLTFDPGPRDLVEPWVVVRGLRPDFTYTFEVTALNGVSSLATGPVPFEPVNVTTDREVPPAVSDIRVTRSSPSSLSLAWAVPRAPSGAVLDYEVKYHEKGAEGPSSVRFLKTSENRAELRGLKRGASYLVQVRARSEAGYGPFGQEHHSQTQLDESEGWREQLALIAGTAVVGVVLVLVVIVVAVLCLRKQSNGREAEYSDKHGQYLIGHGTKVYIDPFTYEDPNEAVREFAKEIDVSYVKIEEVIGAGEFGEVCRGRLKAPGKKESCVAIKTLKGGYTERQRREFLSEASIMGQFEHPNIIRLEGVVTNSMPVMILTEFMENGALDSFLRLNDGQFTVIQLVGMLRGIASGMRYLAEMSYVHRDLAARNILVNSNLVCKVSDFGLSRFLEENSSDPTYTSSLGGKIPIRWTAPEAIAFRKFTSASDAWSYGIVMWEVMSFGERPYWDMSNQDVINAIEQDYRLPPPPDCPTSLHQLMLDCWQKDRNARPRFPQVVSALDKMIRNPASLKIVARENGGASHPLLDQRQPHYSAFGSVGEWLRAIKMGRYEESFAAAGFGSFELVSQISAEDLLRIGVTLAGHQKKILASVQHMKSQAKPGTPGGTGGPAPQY

[13] = molecular target: DNA-PK/Ku70/Ku85 (Homo sapiens) (UniProt P78527+P12956+P13010); experiment: Inhibition of DNAPK ATP labeling site harbouring KGGSWIQEINVAEKNWYPR in human A-375 cells at 0.05 uM by KiNativ Profiling analysis relative to control; type: cell-based

Chain of Serine/threonine-protein kinase SIK3 (Homo sapiens) (Q9Y2K2 whole entry, looked up): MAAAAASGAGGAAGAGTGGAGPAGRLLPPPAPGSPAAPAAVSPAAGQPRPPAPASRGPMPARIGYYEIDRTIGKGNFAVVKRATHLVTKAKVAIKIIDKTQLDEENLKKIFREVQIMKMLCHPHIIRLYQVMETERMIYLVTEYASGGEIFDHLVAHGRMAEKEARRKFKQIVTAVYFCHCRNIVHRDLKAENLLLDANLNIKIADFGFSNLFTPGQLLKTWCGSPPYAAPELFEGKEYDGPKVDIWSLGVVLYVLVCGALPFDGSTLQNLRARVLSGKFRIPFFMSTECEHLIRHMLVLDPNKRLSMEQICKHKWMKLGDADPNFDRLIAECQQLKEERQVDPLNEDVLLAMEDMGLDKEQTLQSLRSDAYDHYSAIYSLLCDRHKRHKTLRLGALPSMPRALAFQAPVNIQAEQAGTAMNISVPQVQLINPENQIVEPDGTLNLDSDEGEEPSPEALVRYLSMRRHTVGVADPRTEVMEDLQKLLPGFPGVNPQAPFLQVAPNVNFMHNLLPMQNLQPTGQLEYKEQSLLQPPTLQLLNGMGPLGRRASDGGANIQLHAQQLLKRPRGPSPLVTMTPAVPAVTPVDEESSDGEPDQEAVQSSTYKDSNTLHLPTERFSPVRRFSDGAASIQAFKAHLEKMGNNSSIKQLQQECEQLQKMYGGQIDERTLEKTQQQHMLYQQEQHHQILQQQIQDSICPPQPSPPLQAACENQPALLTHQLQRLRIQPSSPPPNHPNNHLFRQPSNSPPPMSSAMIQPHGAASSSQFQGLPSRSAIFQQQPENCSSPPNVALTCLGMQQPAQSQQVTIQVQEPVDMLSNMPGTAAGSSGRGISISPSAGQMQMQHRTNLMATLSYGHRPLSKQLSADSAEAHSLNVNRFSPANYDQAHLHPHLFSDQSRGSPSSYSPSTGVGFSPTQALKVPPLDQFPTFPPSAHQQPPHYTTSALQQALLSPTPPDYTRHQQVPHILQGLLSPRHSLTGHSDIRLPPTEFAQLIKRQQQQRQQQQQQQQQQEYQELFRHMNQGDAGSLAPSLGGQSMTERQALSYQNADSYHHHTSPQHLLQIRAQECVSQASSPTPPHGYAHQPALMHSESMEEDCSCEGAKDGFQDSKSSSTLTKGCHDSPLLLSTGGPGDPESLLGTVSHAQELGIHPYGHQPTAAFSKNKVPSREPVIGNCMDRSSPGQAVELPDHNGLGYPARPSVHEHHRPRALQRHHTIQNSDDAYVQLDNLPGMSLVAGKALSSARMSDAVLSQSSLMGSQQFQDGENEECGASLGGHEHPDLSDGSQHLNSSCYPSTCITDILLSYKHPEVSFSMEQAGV
Chain of Mitogen-activated protein kinase 10 (P53779 whole entry): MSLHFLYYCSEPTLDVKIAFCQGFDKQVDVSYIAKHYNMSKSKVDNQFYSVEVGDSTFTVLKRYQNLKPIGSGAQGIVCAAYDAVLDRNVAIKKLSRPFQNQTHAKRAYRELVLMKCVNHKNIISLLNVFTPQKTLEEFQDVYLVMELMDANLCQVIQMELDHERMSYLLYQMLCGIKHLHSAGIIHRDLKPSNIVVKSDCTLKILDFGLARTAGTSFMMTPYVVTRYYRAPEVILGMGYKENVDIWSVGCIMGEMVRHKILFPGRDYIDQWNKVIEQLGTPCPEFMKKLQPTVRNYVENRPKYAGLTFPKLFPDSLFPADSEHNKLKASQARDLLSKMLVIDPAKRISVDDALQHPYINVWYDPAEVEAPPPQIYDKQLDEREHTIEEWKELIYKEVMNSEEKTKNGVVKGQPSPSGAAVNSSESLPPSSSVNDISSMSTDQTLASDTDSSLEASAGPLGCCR
Chain of Cyclin-dependent kinase 11B (Homo sapiens) (P21127 whole entry): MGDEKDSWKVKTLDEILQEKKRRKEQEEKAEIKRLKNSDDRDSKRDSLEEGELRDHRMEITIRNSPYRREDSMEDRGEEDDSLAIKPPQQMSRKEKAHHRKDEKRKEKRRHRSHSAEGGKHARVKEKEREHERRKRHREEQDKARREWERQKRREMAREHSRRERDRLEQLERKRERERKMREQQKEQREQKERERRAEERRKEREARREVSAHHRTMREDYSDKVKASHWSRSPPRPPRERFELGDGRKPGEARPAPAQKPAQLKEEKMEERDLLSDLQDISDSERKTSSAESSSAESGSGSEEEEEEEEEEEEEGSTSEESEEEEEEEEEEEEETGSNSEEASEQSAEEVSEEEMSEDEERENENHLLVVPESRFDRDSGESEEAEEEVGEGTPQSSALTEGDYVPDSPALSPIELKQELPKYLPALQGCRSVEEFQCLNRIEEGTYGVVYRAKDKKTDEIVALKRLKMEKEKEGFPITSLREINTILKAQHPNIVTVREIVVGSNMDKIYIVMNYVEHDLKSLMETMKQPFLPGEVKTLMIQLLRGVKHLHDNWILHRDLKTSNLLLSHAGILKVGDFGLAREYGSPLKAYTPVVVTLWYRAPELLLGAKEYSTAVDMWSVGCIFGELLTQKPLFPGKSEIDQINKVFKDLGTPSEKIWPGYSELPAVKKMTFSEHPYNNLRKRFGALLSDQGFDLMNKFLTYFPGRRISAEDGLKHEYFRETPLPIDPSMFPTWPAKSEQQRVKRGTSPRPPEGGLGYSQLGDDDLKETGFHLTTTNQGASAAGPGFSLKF
Chain of Tyrosine-protein kinase ABL1 (P00519 whole entry): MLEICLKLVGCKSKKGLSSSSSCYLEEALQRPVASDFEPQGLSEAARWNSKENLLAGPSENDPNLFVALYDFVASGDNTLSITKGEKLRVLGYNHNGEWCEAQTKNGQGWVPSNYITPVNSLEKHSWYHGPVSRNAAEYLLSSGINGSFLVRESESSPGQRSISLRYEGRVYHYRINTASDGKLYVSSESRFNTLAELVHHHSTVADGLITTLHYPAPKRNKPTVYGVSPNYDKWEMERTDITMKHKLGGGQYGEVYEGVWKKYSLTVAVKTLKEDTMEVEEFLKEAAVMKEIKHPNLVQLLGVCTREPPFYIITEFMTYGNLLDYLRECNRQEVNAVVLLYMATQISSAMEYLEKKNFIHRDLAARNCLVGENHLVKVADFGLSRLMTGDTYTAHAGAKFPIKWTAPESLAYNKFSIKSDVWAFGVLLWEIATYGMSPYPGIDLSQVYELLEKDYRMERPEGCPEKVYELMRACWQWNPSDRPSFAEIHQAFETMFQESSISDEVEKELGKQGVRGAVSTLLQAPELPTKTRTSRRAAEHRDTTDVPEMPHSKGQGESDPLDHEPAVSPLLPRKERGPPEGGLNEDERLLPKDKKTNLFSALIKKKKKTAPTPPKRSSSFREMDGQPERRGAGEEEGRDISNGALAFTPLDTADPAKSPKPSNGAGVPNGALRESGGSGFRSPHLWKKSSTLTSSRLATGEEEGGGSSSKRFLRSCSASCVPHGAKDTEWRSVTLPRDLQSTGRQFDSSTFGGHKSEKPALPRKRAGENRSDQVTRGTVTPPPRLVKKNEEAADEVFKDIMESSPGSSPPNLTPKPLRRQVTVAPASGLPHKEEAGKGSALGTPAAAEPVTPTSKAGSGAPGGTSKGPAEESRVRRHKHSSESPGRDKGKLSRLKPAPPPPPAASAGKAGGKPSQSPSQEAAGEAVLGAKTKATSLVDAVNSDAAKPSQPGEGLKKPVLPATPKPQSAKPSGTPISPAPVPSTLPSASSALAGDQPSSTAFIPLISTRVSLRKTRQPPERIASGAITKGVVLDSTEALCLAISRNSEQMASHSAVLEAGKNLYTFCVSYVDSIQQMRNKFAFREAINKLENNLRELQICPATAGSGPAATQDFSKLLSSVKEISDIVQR
Chain of Interleukin-1 receptor-associated kinase 1 (Homo sapiens) (P51617 whole entry, looked up): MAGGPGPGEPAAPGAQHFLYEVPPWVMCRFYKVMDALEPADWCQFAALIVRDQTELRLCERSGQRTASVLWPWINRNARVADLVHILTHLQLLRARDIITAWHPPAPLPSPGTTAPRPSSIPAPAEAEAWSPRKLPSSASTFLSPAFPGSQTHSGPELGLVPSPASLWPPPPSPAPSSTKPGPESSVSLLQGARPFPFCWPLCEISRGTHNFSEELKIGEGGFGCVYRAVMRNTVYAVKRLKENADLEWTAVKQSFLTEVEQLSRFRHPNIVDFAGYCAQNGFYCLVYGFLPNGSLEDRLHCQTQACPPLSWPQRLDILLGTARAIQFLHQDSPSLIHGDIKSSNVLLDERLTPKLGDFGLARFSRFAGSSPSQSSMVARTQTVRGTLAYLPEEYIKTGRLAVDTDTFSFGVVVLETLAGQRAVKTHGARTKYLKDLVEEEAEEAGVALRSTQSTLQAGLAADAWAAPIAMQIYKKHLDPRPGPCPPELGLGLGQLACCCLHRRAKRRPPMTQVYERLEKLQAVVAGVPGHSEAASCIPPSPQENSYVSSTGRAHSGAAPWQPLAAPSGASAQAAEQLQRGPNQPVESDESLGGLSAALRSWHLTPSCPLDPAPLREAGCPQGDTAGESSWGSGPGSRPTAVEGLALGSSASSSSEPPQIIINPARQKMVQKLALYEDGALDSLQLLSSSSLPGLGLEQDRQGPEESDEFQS
Chain of Serine/threonine-protein kinase Nek7 (Homo sapiens) (Q8TDX7 whole entry, looked up): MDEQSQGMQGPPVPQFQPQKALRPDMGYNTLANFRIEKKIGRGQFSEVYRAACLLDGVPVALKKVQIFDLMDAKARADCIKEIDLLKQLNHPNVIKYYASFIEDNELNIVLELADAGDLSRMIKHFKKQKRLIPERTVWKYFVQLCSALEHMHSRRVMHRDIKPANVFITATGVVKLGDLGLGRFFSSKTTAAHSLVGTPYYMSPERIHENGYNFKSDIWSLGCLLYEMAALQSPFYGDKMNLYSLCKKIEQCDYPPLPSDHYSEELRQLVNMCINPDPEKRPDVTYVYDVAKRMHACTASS
Chain of Cyclin-dependent kinase 4 (Homo sapiens) (P11802 whole entry): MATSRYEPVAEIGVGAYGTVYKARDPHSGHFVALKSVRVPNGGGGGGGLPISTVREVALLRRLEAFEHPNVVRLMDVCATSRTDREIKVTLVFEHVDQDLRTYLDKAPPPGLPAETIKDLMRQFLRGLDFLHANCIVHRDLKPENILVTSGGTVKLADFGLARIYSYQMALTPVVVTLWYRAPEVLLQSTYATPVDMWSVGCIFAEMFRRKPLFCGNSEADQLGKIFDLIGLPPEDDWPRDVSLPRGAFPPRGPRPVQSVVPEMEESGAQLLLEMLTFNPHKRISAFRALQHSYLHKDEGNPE

Structure (SMILES)	inhibition [1] [%]	inhibition [2] [%]	inhibition [3] [%]	inhibition [4] [%]	inhibition [5] [%]	inhibition [6] [%]	inhibition [7] [%]	inhibition [8] [%]	inhibition [9] [%]	IC50 [10] [nM]	inhibition [11] [%]	inhibition [12] [%]	inhibition [13] [%]
CCN1CCN(Cc2ccc(NC(=O)c3ccc(C)c(/C=C/c4cnc5[nH]ccc5c4OC)c3)cc2C(F)(F)F)CC1	16.9	61.1	8.7	28.6	6.8	23.9	10.1	50.2	9.2	51.5	43.9	33.4	-3.2
CCN1CCN(Cc2ccc(NC(=O)c3ccc(C)c(Oc4ccnc5[nH]ccc45)c3)cc2C(F)(F)F)CC1	18	7.4	7.8	29.6	14.2	50.3	12.4	51	5.7	75.2	39.7	3.4	6.7
